Reference: ChEMBL document CHEMBL1135143, “Discovery and evaluation of N-(triazin-1,3,5-yl) phenylalanine derivatives as VLA-4 integrin antagonists” (Bioorg Med Chem Lett, 2002)

Key:
[1] = Compound was evaluated for rate of clearance by using IPRL (Isolated Perfused Rat Liver); format: ADME
Integrin alpha-4/beta-1 [2] = biological target: T1, Integrin alpha-4/beta-1 (Homo sapiens, UniProt P05556+P13612); experiment: Inhibition of VLA-4 from HL60 lysate in a protein-based ligand binding assay.
Procedure, shortened: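 Compounds titrated into two-domain VCAM-Fc-Ig solution, then added to VLA-4-coated wells; TBS, 1% BSA, 1 mM MnCl2, 0.1% Tween, 2 h room temperature. After washing, bound VCAM detected with peroxidase-coupled anti-human Fc.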

Integrin alpha-4/beta-1 [3] = biological target: T1, Integrin alpha-4/beta-1; experiment: Inhibition of VLA-4 expressed in Jurkat cell line, in a cell-based adhesion assay.
Procedure, shortened: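 VLA-4-expressing Jurkat cells incubated 30 min at 37 °C with test compound on plates carrying human two-domain VCAM-1-Fc captured by anti-human Fc; after washing, adherent cells stained with Rose Bengal.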

T1 sequence (P05556 whole entry): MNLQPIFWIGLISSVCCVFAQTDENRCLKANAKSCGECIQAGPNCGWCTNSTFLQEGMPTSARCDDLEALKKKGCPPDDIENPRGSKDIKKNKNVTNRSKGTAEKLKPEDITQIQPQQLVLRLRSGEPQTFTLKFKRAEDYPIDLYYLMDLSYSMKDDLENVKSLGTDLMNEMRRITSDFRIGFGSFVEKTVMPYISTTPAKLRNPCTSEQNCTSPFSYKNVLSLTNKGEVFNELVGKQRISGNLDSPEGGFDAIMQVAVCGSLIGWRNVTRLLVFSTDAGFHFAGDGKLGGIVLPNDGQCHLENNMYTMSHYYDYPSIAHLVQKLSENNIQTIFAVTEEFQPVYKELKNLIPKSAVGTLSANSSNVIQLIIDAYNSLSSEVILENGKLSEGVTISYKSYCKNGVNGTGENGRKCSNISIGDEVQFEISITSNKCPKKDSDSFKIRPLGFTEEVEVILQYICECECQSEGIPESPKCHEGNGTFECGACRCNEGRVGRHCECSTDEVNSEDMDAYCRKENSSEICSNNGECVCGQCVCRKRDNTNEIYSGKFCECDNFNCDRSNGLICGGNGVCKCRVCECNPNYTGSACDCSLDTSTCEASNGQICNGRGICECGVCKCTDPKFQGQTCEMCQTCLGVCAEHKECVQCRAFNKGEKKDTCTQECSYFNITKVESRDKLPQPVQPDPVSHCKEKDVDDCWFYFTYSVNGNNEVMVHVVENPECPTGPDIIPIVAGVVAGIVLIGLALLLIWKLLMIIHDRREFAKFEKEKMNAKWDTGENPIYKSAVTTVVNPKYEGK
T1 sequence (P13612 whole entry): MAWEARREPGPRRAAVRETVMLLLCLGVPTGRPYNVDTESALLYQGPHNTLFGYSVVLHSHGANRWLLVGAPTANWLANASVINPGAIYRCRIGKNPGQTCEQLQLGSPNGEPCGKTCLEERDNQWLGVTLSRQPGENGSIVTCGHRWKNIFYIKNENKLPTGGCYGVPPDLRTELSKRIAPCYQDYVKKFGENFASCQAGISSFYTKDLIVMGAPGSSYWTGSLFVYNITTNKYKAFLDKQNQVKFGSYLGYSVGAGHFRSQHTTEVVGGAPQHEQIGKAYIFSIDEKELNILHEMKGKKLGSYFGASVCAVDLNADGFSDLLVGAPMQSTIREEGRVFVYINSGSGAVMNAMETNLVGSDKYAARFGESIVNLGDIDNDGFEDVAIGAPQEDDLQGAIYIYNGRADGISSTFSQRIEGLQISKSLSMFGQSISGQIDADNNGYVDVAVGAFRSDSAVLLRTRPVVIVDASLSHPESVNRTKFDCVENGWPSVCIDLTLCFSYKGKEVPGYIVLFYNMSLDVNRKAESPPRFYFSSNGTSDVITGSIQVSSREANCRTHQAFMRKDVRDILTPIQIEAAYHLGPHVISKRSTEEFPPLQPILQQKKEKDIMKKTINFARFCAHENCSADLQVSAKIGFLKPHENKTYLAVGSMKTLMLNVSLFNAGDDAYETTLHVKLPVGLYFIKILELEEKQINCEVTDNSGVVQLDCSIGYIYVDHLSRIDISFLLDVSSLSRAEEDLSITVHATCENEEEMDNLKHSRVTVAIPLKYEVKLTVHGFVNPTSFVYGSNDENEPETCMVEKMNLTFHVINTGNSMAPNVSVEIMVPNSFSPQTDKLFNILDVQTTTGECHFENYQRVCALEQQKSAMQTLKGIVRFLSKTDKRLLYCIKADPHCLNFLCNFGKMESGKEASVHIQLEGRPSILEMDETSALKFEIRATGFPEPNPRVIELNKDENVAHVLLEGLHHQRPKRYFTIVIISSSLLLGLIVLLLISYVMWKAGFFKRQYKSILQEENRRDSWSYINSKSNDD

| k el [1] | IC50 (Integrin alpha-4/beta-1 [2]) | IC50 (Integrin alpha-4/beta-1 [3]) | SMILES |
| --- | --- | --- | --- |
| 0.000306 s⁻¹ | 16 nM | 590 nM | COc1nc(N[C@@H](Cc2ccc(NC(=O)c3c(Cl)cncc3Cl)cc2)C(=O)O)nc(N(C)C)n1 |
| 5.56e-05 s⁻¹ | 50 nM | 740 nM | CCCOc1nc(N[C@@H](Cc2ccc(NC(=O)c3c(Cl)cncc3Cl)cc2)C(=O)O)nc(OCCC)n1 |
| 0.000611 s⁻¹ | 1500 nM |  | COc1nc(N[C@@H](Cc2ccc(OCc3c(Cl)cccc3Cl)cc2)C(=O)O)nc(OC)n1 |
|  | 14 nM | 510 nM | COc1nc(N[C@@H](Cc2ccc(NC(=O)c3c(Cl)cncc3Cl)cc2)C(=O)O)nc(N2CCOCC2)n1 |
| 0.000194 s⁻¹ | 30 nM | 4000 nM | COc1nc(N[C@@H](Cc2ccc(NC(=O)c3c(Cl)cccc3Cl)cc2)C(=O)O)nc(OC)n1 |
| 0.00108 s⁻¹ | 0.9 nM | 0.5 nM | O=C(Nc1ccc(C[C@H](NC(=O)c2c(Cl)cncc2Cl)C(=O)O)cc1)c1c(Cl)cncc1Cl |
| 0.00103 s⁻¹ | 0.6 nM | 0.5 nM | CC(=O)N1CSC[C@@H]1C(=O)N[C@@H](Cc1ccc(NC(=O)c2c(Cl)cncc2Cl)cc1)C(=O)O |
| 0.000583 s⁻¹ |  |  | O=C(Nc1ccc(C[C@H](Nc2cc(Cl)ncn2)C(=O)O)cc1)c1c(Cl)cncc1Cl |
| 0.000278 s⁻¹ |  |  | O=C(Nc1ccc(C[C@H](Nc2ccc([N+](=O)[O-])cn2)C(=O)O)cc1)c1c(Cl)cncc1Cl |
| 0.000583 s⁻¹ | 25 nM | 1000 nM | COc1nc(N[C@@H](Cc2ccc(NC(=O)c3c(Cl)cncc3Cl)cc2)C(=O)O)nc(N2CCNCC2)n1 |
|  | 5500 nM |  | COc1nc(N[C@@H](Cc2ccc(N(C)C(=O)c3c(Cl)cncc3Cl)cc2)C(=O)O)nc(OC)n1 |
| 0.000306 s⁻¹ | 8 nM | 900 nM | COc1nc(N[C@@H](Cc2ccc(NC(=O)c3c(Cl)cncc3Cl)cc2)C(=O)O)nc(OC)n1 |
| 0.0005 s⁻¹ | 7 nM | 320 nM | COc1nc(NCCO)nc(N[C@@H](Cc2ccc(NC(=O)c3c(Cl)cncc3Cl)cc2)C(=O)O)n1 |
| 0.000167 s⁻¹ | 30 nM | 320 nM | COc1nc(N[C@@H](Cc2ccc(NC(=O)c3c(Cl)cncc3Cl)cc2)C(=O)O)nc(Oc2ccccc2)n1 |
|  | 70 nM | 1620 nM | CCN(CC)c1nc(N[C@@H](Cc2ccc(NC(=O)c3c(Cl)cncc3Cl)cc2)C(=O)O)nc(OC)n1 |
| 0.000167 s⁻¹ | 50 nM | 4600 nM | COc1nc(N[C@@H](Cc2ccc(NC(=O)c3c(F)cccc3C(F)(F)F)cc2)C(=O)O)nc(OC)n1 |
| 0.000583 s⁻¹ | 6 nM | 240 nM | COc1nc(N[C@@H](Cc2ccc(NC(=O)c3c(Cl)cncc3Cl)cc2)C(=O)O)nc(N2CCC(C(=O)O)CC2)n1 |
| 0.000639 s⁻¹ | 45 nM | 300 nM | CCCOc1nc(N[C@@H](Cc2ccc(NC(=O)c3c(Cl)cncc3Cl)cc2)C(=O)O)nc(OC)n1 |
| 0.000667 s⁻¹ | 25 nM | 740 nM | CCCNc1nc(N[C@@H](Cc2ccc(NC(=O)c3c(Cl)cncc3Cl)cc2)C(=O)O)nc(OC)n1 |
